Test results as given in article PMC5862033 (Molecular psychiatry, 2017).

Columns and labels:
[1] = used as correction in blood contamination formula; cited from earlier work
[2] = study did not use labelled OT; cited from earlier work
[3] = statement in discussion, no reference given; cited from earlier work
[4] = d5 OT pharmacokinetics in plasma and CSF after IN and IV administration; type: in vivo, rhesus monkeys (Macaca Mulatta); conditions: for Drug targeting efficiency percentage (DTE%), single monkey: 80 IU d5 OT IN vs IV, AUC0-60 min, individual monkey
Method in brief: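 Rhesus monkeys sedated IM: ketamine (10 mg/kg), dexdomitor (0.01 mg/kg), glycopyrrolate 0.01 mg/kg i.m.; 80 IU deuterated test compound given IN or IV (1 mL normal saline, leg vein), IN saline control, counterbalanced weekly sessions. Blood and CSF drawn pre-dose and 10–60 min. Samples acetonitrile-precipitated, SPE-cleaned at pH 3.0, LC-MS/MS. Non-compartmental AUC0–60, Cmax, Tmax; bioavailability and DTE from AUC ratios.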

Compound: CC[C@H](C)[C@@H]1NC(=O)[C@H](Cc2ccc(O)cc2)NC(=O)[C@@H](N)CSSC[C@@H](C(=O)N2CCC[C@H]2C(=O)N[C@@H](CC(C)C)C(=O)NCC(N)=O)NC(=O)[C@H](CC(N)=O)NC(=O)[C@H](CCC(N)=O)NC1=O [OT, Oxytocin]
- Fraction of OT that is not protein bound [1]: 0.7
- Fraction of OT crossing the BBB [2]: ~ .002%

Compound: atosiban
- Passage of the BBB [3]: does not pass the BBB

Compound: d5-oxytocin [d5 OT]
- Drug targeting efficiency percentage (DTE%), single monkey ([4]; first of 4 values listed): 33.6%
- Drug targeting efficiency percentage (DTE%), single monkey ([4]; second of 4 values listed): 50.5%
- Drug targeting efficiency percentage (DTE%), single monkey ([4]; third of 4 values listed): 154.6%
- Bioavailability post IN administration for plasma and CSF ([4]; 100 x (AUC IN/AUC IV), 80 IU d5 OT, plasma and CSF, values only in words): similar, albeit low
